Measurements reported in ChEMBL document CHEMBL1123969, “Cardiovascular effects of new water-soluble derivatives of forskolin” (J Med Chem, 1988).
Values after ≈ are worked out from the molar mass of the structure shown.

Key:
[1] = species: Cavia porcellus; test: Positive inotropic activity in spontaneously beating guinea pig atria; type: functional, organism-based
In short: (§1)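 Guinea pig atria, spontaneously beating, in Ringer solution at 32 °C gassed with 95% O2/5% CO2. Isometric force recorded at 0.5–1 g initial tension after 30 min stabilization. Compounds in water or propylene glycol given cumulatively at 0.01–30 μg/mL, with 7 min contact per dose. EC50 for a 50% force increase taken graphically from the dose-response curve, in triplicate.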

[2] = system: Felis catus; test: Effective dose for lowering blood pressure in anesthetized cat when administered intravenously; type: functional; details: iv
In short: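 Cats of either sex, 3–4 kg, under ether induction and chloralose (70 mg/kg iv). Compounds in distilled water or propylene glycol were given iv via the femoral vein at 0.01–10 mg/kg. Fall in mean arterial pressure read 10 min post-dose. ED20 taken graphically from the log dose-response curve, with doses run in triplicate.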

[3] = species: Cavia porcellus; test: Positive inotropic activity was assessed in spontaneously beating guinea pig atria; NA=Not active; type: functional, organism-based; in short: as §1

| SMILES | EC50 [1] [µg/mL] | ED20 [2] [mg/kg] | EC50 [3] |
| --- | --- | --- | --- |
| C=C[C@@]1(C)CC(=O)[C@]2(O)C3(C)C(C(O)C(OC(=O)CNC(C)(C)C)[C@@]2(C)O1)C(C)(C)CC[C@@H]3O.Cl (stereo partly drawn) | > 30 | 1 |  |
| C=C[C@@]1(C)CC(=O)[C@]2(O)C3(C)C(C(OC(=O)CN(C)C4CCCCC4)C(O)[C@@]2(C)O1)C(C)(C)CC[C@@H]3O.ClC(Cl)Cl (stereo partly drawn) |  | 3.5 | Not Active |
| C=C[C@@]1(C)CC(=O)[C@]2(O)C3(C)C(C(O)C(OC(=O)CN4CCC(O)CC4)[C@@]2(C)O1)C(C)(C)CC[C@@H]3O.Cl (stereo partly drawn) | > 30 | 3 |  |
| C=C[C@@]1(C)CC(=O)[C@]2(O)C3(C)C(C(OC(=O)CN4CCCC(C)C4)C(O)[C@@]2(C)O1)C(C)(C)CC[C@@H]3O.Cl (stereo partly drawn) | > 30 | 5.4 |  |
| C=C[C@@]1(C)CC(=O)[C@]2(O)C3(C)C(C(OC(=O)C(C)Nc4ccccc4)C(O)[C@@]2(C)O1)C(C)(C)CC[C@@H]3O.Cl (stereo partly drawn) |  | 6.2 | Not Active |
| C=C[C@@]1(C)CC(=O)[C@]2(O)C3(C)C(C(O)C(OC(=O)CN4CCCC4)[C@@]2(C)O1)C(C)(C)CC[C@@H]3O.Cl (stereo partly drawn) | 1.8 | 4 |  |
| Nc1cc(N2CCCCC2)nc(N)[n+]1[O-] [MINOXIDIL] |  | 0.9 |  |
| C=C[C@@]1(C)CC(=O)[C@]2(O)C3(C)C(C(OC(=O)CN4CCC(O)(c5ccccc5)CC4)C(O)[C@@]2(C)O1)C(C)(C)CC[C@@H]3O (stereo partly drawn) | 3 (≈ 5.12 µM) | 5 |  |
| C=C[C@@]1(C)CC(=O)[C@]2(O)C3(C)C(C(O)C(OC(=O)CN(CC)CC)[C@@]2(C)O1)C(C)(C)CC[C@@H]3O.Cl (stereo partly drawn) | 10 | 2 |  |
| C=C[C@@]1(C)CC(=O)[C@]2(O)C3(C)C(C(OC(=O)CCCN4CCOCC4)C(O)[C@@]2(C)O1)C(C)(C)CC[C@@H]3O.Cl (stereo partly drawn) |  | 2 | Not Active |
| C=C[C@@]1(C)CC(=O)[C@]2(O)C3(C)C(C(OC(=O)CNCc4ccccc4)C(O)[C@@]2(C)O1)C(C)(C)CC[C@@H]3O.Cl (stereo partly drawn) | 10 | 3.5 |  |
| C=C[C@@]1(C)CC(=O)[C@]2(O)C3(C)C(C(O)C(OC(=O)CCCN4CCN(C)CC4)[C@@]2(C)O1)C(C)(C)CC[C@@H]3O.Cl (stereo partly drawn) |  | 0.8 | Not Active |
| C=C[C@@]1(C)CC(=O)[C@]2(O)C3(C)C(C(O)C(OC(=O)CN(C)C4CCCCC4)[C@@]2(C)O1)C(C)(C)CC[C@@H]3O (stereo partly drawn) |  | 10 | Not Active |
| C=C[C@@]1(C)CC(=O)[C@]2(O)C3(C)C(C(O)C(OC(=O)C(C)N4CCN(C)CC4)[C@@]2(C)O1)C(C)(C)CC[C@@H]3O.Cl (stereo partly drawn) |  | 10 | Not Active |
| CC(CCc1ccc(O)cc1)NCCc1ccc(O)c(O)c1 (stereo not drawn) [DOBUTAMINE] | 0.3 (≈ 0.995 µM) |  |  |
| C=C[C@@]1(C)CC(=O)[C@]2(O)C3(C)C(C(O)C(OC(=O)Cn4c(=O)c5c(ncn5COCCOC)n(C)c4=O)[C@@]2(C)O1)C(C)(C)CC[C@@H]3O (stereo partly drawn) | 2 (≈ 3.02 µM) | 6 |  |
| C=C[C@@]1(C)CC(=O)[C@]2(O)C3(C)C(C(OC(=O)C(C)N4CCOCC4)C(O)[C@@]2(C)O1)C(C)(C)CC[C@@H]3O.Cl (stereo partly drawn) | > 30 | 3 |  |
| C=C[C@@]1(C)CC(=O)[C@]2(O)C3(C)C(C(O)C(OC(=O)CCCCCCCCCCCN4CCOCC4)[C@@]2(C)O1)C(C)(C)CC[C@@H]3O.Cl (stereo partly drawn) |  | 1.6 | Not Active |
| C=C[C@@]1(C)CC(=O)[C@]2(O)C3(C)C(C(OC(=O)C(C)N4CCCCC4)C(O)[C@@]2(C)O1)C(C)(C)CC[C@@H]3O.Cl (stereo partly drawn) |  | 1 | Not Active |
| C=C[C@@]1(C)CC(=O)[C@]2(O)C3(C)C(C(OC(=O)CCN4CCN(C)CC4)C(O)[C@@]2(C)O1)C(C)(C)CC[C@@H]3O.Cl (stereo partly drawn) | 0.2 | 1.4 |  |
| C=C[C@@]1(C)CC(=O)[C@]2(O)C3(C)C(C(O)C(OC(=O)CCN4CCN(C)CC4)[C@@]2(C)O1)C(C)(C)CC[C@@H]3O.Cl (stereo partly drawn) |  |  | Not Active |
| C=C[C@@]1(C)CC(=O)[C@]2(O)C3(C)C(C(O)C(OC(=O)CCCN4CCCCC4)[C@@]2(C)O1)C(C)(C)CC[C@@H]3O.Cl (stereo partly drawn) | > 30 | 0.3 |  |
| C=C[C@@]1(C)CC(=O)[C@]2(O)C3(C)C(C(OC(=O)C(C)N4CCN(C)CC4)C(O)[C@@]2(C)O1)C(C)(C)CC[C@@H]3O.Cl (stereo partly drawn) |  | 3 | Not Active |
| C=C[C@@]1(C)CC(=O)[C@]2(O)C3(C)C(C(O)C(OC(=O)CCCn4cnc5c4c(=O)n(C)c(=O)n5C)[C@@]2(C)O1)C(C)(C)CC[C@@H]3O (stereo partly drawn) |  | 3 | Not Active |
| C=C[C@@]1(C)CC(=O)[C@]2(O)C3(C)C(C(O)C(OC(=O)C(C)N4CCCCC4)[C@@]2(C)O1)C(C)(C)CC[C@@H]3O (stereo partly drawn) | > 30 | 4.5 |  |
| C=C[C@@]1(C)CC(=O)[C@]2(O)C3(C)C(C(O)C(OC(=O)CCN4CCOCC4)[C@@]2(C)O1)C(C)(C)CC[C@@H]3O.Cl (stereo partly drawn) |  |  | Not Active |

| SMILES | EC50 [1] [µg/mL] | ED20 [2] [mg/kg] | EC50 [3] |
| --- | --- | --- | --- |
| C=C[C@@]1(C)CC(=O)[C@]2(O)C3(C)C(C(O)C(OC(=O)Cn4nnc5ccccc54)[C@@]2(C)O1)C(C)(C)CC[C@@H]3O (stereo partly drawn) | > 30 | 3 |  |
| C=C[C@@]1(C)CC(=O)[C@]2(O)C3(C)C(C(OC(=O)CCCCN4CCCCC4)C(O)[C@@]2(C)O1)C(C)(C)CC[C@@H]3O.Cl (stereo partly drawn) | > 30 | 1 |  |
| C=C[C@@]1(C)CC(=O)[C@]2(O)C3(C)C(C(OC(=O)CN4CCN(C)CC4)C(O)[C@@]2(C)O1)C(C)(C)CC[C@@H]3O.Cl (stereo partly drawn) | 30 | 1.3 |  |
| C=C[C@@]1(C)CC(=O)[C@]2(O)C3(C)C(C(OC(=O)CCCN4CCCCC4)C(O)[C@@]2(C)O1)C(C)(C)CC[C@@H]3O.Cl (stereo partly drawn) |  | 3 | Not Active |
| C=C[C@@]1(C)CC(=O)[C@]2(O)C3(C)C(C(O)C(OC(=O)Cn4cnc5ccccc54)[C@@]2(C)O1)C(C)(C)CC[C@@H]3O (stereo partly drawn) |  | 10 | Not Active |
| C=C[C@@]1(C)CC(=O)[C@]2(O)C3(C)C(C(OC(=O)CN4CCCCCC4)C(O)[C@@]2(C)O1)C(C)(C)CC[C@@H]3O.Cl (stereo partly drawn) | 1.9 | 1 |  |
| C=C[C@@]1(C)CC(=O)[C@]2(O)C3(C)C(C(O)C(OC(=O)CN4CCCC(C)C4)[C@@]2(C)O1)C(C)(C)CC[C@@H]3O.Cl (stereo partly drawn) | > 30 | 10 |  |
| C=C[C@@]1(C)CC(=O)[C@]2(O)C3(C)C(C(OC(=O)CN4CCC(NC(=O)c5ccccc5)CC4)C(O)[C@@]2(C)O1)C(C)(C)CC[C@@H]3O (stereo partly drawn) | 1.2 (≈ 1.96 µM) | 4 |  |
| C=C[C@@]1(C)CC(=O)[C@]2(O)C3(C)C(C(OC(=O)CN4CCSCC4)C(O)[C@@]2(C)O1)C(C)(C)CC[C@@H]3O.Cl (stereo partly drawn) | 1.5 | 5 |  |
| C=C[C@@]1(C)CC(=O)[C@]2(O)C3(C)C(C(OC(=O)CN4CCCC4)C(O)[C@@]2(C)O1)C(C)(C)CC[C@@H]3O.Cl (stereo partly drawn) | 3 | 1 |  |
| C=C[C@@]1(C)CC(=O)[C@]2(O)C3(C)C(C(O)C(OC(=O)CN4CCN(C)CC4)[C@@]2(C)O1)C(C)(C)CC[C@@H]3O.Cl (stereo partly drawn) | > 30 | 0.9 |  |
| C=C[C@@]1(C)CC(=O)[C@]2(O)C3(C)C(C(O)C(OC(=O)C(C)(C)N4CCOCC4)[C@@]2(C)O1)C(C)(C)CC[C@@H]3O.Cl (stereo partly drawn) | 3 | 1.8 |  |
| C=C[C@@]1(C)CC(=O)[C@]2(O)C3(C)C(C(O)C(OC(=O)CCN4C(=O)c5ccccc5C4=O)[C@@]2(C)O1)C(C)(C)CC[C@@H]3O (stereo partly drawn) | > 30 | 10 |  |
| C=C[C@@]1(C)CC(=O)[C@]2(O)C3(C)C(C(O)C(OC(=O)CN4CCC(C)CC4)[C@@]2(C)O1)C(C)(C)CC[C@@H]3O.Cl (stereo partly drawn) | > 30 | 10 |  |
| C=C[C@@]1(C)CC(=O)[C@]2(O)C3(C)C(C(OC(=O)Cn4cnc5c4c(=O)n(C)c(=O)n5C)C(O)[C@@]2(C)O1)C(C)(C)CC[C@@H]3O (stereo partly drawn) | 3 (≈ 5.1 µM) | 4.5 |  |
| C=C[C@@]1(C)CC(=O)[C@]2(O)C3(C)C(C(O)C(OC(=O)CCN4CCCCC4)[C@@]2(C)O1)C(C)(C)CC[C@@H]3O.Cl (stereo partly drawn) | 1 |  |  |
| C=C[C@@]1(C)CC(=O)[C@]2(O)C3(C)C(C(O)C(OC(=O)CCCCN4CCCCC4)[C@@]2(C)O1)C(C)(C)CC[C@@H]3O.Cl (stereo partly drawn) | 30 | 1 |  |
| C=C[C@@]1(C)CC(=O)[C@]2(O)C3(C)C(C(O)C(OC(=O)CCCN4CCOCC4)[C@@]2(C)O1)C(C)(C)CC[C@@H]3O.Cl (stereo partly drawn) | 10 | 1.8 |  |
| C=C[C@@]1(C)CC(=O)[C@]2(O)C3(C)C(C(O)C(OC(=O)CNc4ccccc4)[C@@]2(C)O1)C(C)(C)CC[C@@H]3O (stereo partly drawn) | > 10 | 2 |  |
| C=C[C@@]1(C)CC(=O)[C@]2(O)C3(C)C(C(O)C(OC(=O)CN4CCC(NC(=O)c5ccccc5)CC4)[C@@]2(C)O1)C(C)(C)CC[C@@H]3O (stereo partly drawn) |  | 3 | Not Active |
| C=C[C@@]1(C)CC(=O)[C@]2(O)C3(C)C(C(O)C(OC(=O)CN4CCCCC4)[C@@]2(C)O1)C(C)(C)CC[C@@H]3O.Cl (stereo partly drawn) | > 30 | 10 |  |
| C=C[C@@]1(C)CC(=O)[C@]2(O)C3(C)C(C(O)C(OC(=O)C(C)Nc4ccccc4)[C@@]2(C)O1)C(C)(C)CC[C@@H]3O (stereo partly drawn) |  | 3 | Not Active |
| C=C[C@@]1(C)CC(=O)[C@]2(O)C3(C)C(C(O)C(OC(=O)CN4CCSCC4)[C@@]2(C)O1)C(C)(C)CC[C@@H]3O.Cl (stereo partly drawn) | > 30 | 3 |  |
| C=C[C@@]1(C)CC(=O)[C@]2(O)C3(C)C(C(O)C(OC(=O)C(C)n4cnc5c4c(=O)n(C)c(=O)n5C)[C@@]2(C)O1)C(C)(C)CC[C@@H]3O (stereo partly drawn) | 0.9 (≈ 1.49 µM) | 5 |  |
| C=C[C@@]1(C)CC(=O)[C@]2(O)C3(C)C(C(O)C(OC(=O)Cn4cc(C(=O)OCC)c(=O)c5ccc(C(F)(F)F)cc54)[C@@]2(C)O1)C(C)(C)CC[C@@H]3O (stereo partly drawn) |  |  | Not Active |
| C=C[C@@]1(C)CC(=O)[C@]2(O)C3(C)C(C(O)C(OC(=O)Cn4cnc5c4c(=O)n(C)c(=O)n5C)[C@@]2(C)O1)C(C)(C)CC[C@@H]3O (stereo partly drawn) | 0.74 (≈ 1.26 µM) | 3 |  |
